The results in this text go back to ChEMBL document CHEMBL1154522, “Aryl sulfamates are broad spectrum inactivators of sulfatases: effects on sulfatases from various sources” (Bioorg Med Chem Lett, 2009).

Substrate in data set [1]: O=[N+]([O-])c1ccc(OS(=O)(=O)O)cc1
Nature of the data set: Activity at Pseudomonas aeruginosa recombinant arylsulfatase A expressed in Escherichia coli. The gist of the method:
(§1)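 Hydrolysis of potassium 4-nitrophenyl sulfate followed by release of 4-nitrophenol; Vmax is expressed per mg protein and Km in mM; Vmax/Km is derived from these.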

Substrate in data set [2]: O=[N+]([O-])c1ccc(OS(=O)(=O)O)cc1
Nature of the data set: Activity at Pseudomonas aeruginosa recombinant arylsulfatase A expressed in Escherichia coli assessed per mg of protein. An outline of the steps: as §1

B1: Arylsulfatase (Pseudomonas aeruginosa (strain ATCC 15692 / PAO1 / 1C / PRS 101 / LMG12228)), P51691 (protein)
chain: MSKRPNFLVIVADDLGFSDIGAFGGEIATPNLDALAIAGLRLTDFHTASTCSPTRSMLLTGTDHHIAGIGTMAEALTPELEGKPGYEGHLNERVVALPELLREAGYQTLMAGKWHLGLKPEQTPHARGFERSFSLLPGAANHYGFEPPYDESTPRILKGTPALYVEDERYLDTLPEGFYSSDAFGDKLLQYLKERDQSRPFFAYLPFSAPHWPLQAPREIVEKYRGRYDAGPEALRQERLARLKELGLVEADVEAHPVLALTREWEALEDEERAKSARAMEVYAAMVERMDWNIGRVVDYLRRQGELDNTFVLFMSDNGAEGALLEAFPKFGPDLLGFLDRHYDNSLENIGRANSYVWYGPRWAQAATAPSRLYKAFTTQGGIRVPALVRYPRLSRQGAISHAFATVMDVTPTLLDLAGVRHPGKRWRGREIAEPRGRSWLGWLSGETEAAHDENTVTGWELFGMRAIRQGDWKAVYLPAPVGPATWQLYDLARDPGEIHDLADSQPGKLAELIEHWKRYVSETGVVEGASPFLVR
B1: the Km in data set [1] stood at 0.77 µM. In data set [2], the Vmax was 6.1 mmol/min/mg.
